The source of these data is ChEMBL document CHEMBL1142819, “Synthesis of benzoyl phenyl benzoates as effective inhibitors for phospholipase A2 and hyaluronidase enzymes” (Bioorg Med Chem Lett, 2005).

Structures are written as SMILES. Active and inactive are the calls of the source. No cut-off for these calls is given here.

For assay [1], the system named is Mus musculus. Kind of assay: Edema ratio expressed as weight of edematous leg to 100/weight of normal leg in mice upon injection of 300 uM compound preincubated with 1 ug phospholipase A2 of Synovial fluid at 37 C for 1 hr into the mice foot pads. It counts as functional. In short, it runs like this:
(§1)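 Each PLA2 enzyme (1 µg) was preincubated with compound (300 µM) at 37 °C for 1 h, then injected into the right hind footpad of mice (22–24 g) in saline. The left footpad received saline as control. After 45 min the mice were killed, and both legs were cut at the ankle and weighed. Edema ratio = edematous leg weight × 100 / normal leg weight. Results given as mean SD (n = 4); Student's t test, P < 0.05.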

Assay [2] relates to Mus musculus. Kind of assay: Edema ratio expressed as weight of edematous leg to 100/weight of normal leg in mice upon injection of 300 uM compound preincubated with 1 ug phospholipase A2 of Trimeresurus flavoviridis at 37 C for 1 hr into the mice foot pads. The assay is classed as functional. In short, it runs like this: as §1
The target of assay [3] is Acidic phospholipase A2 EC-I (Echis carinatus, UniProt Q7T3S7). Briefly: In vitro inhibitory concentration against phospholipase A2 of Echis carinatus venom.
For the next assay, the target named is T1, Basic phospholipase A2 1 (Naja melanoleuca, UniProt P00599).
T1 sequence (P00599 whole entry): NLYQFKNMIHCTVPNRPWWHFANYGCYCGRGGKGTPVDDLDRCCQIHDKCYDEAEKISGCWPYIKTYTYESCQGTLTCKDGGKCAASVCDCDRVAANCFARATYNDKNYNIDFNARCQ
Kind of assay: In vitro inhibitory concentration against phospholipase A2 of Naja melanoleuca venom.

A further assay concerns Naja melanoleuca. Briefly: Percent inhibition of hyaluronidase from Naja melanoleuca venom; NI = No inhibition.
In assay [4] the test system is Daboia russelii russelii. Briefly: Percent inhibition of hyaluronidase from Vipera russelli russelli venom. Also noted: concentration or dose not given beside the values. As to conditions: concentration not given here.
Assay [5] relates to Naja naja. Kind of assay: Percent inhibition of hyaluronidase from Naja naja naja venom. On the set-up: concentration or dose not given beside the values. To be noted: concentration not given here.
Assay [6] concerns Protobothrops elegans. Kind of assay: Percent inhibition of hyaluronidase from Trimeresurus elegans venom; NI = No inhibition.
For assay [7], the target named is T2, Basic phospholipase A2 PLA-A (Trimeresurus flavoviridis, UniProt P59264).
T2 sequence (P59264 whole entry): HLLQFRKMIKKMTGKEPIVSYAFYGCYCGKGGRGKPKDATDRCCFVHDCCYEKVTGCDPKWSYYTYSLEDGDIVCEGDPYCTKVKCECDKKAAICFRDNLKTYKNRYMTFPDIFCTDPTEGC
Briefly: In vitro inhibitory concentration against phospholipase A2 of Trimeresurus flavoviridis venom. Also noted: species or system Protobothrops flavoviridis.

Assay [8] can be described thus: In vitro Inhibitory concentration against phospholipase A2 activity of synovial fluid. Also noted: species or system Homo sapiens.
Assay [9] concerns Mus musculus. Kind of assay: Edema ratio expressed as weight of edematous leg to 100/weight of normal leg in mice upon injection of 300 uM compound pre-incubated with 1 ug phospholipase A2 of Echis carinatus at 37 C for 1 h into the mice foot pads. The assay is classed as functional. Put shortly: as §1
Assay [10] deals with Mus musculus. Kind of assay: Edema ratio expressed as weight of edematous leg to 100/weight of normal leg in mice upon injection of 300 uM compound pre-incubated with 1 ug phospholipase A2 of Naja melanoleuca at 37 degree C for 1 h into mice foot pads. It counts as functional. In short, it runs like this: as §1
In assay [11] the test system is Protobothrops elegans. Kind of assay: Percent inhibition of hyaluronidase from Trimeresurus elegans venom. To be noted: concentration not given here. On the set-up: concentration or dose not given beside the values.
Assay [12] has as its system Naja naja. Kind of assay: Percent inhibition of hyaluronidase from Naja naja naja venom; NI = No inhibition.
For assay [13], the system named is Daboia russelii russelii. Kind of assay: Percent inhibition of hyaluronidase from Vipera russelli russelli venom; NI = No inhibition.

Sequence of Acidic phospholipase A2 EC-I (Q7T3S7 17-136 limits assumed): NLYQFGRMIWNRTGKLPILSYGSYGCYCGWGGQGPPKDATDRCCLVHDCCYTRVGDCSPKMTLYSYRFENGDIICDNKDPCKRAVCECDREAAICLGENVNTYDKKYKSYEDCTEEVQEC

For `Cc1ccc(OC(=O)c2ccccc2)c(C(=O)c2ccccc2)c1`, the Ratio is 109 with Mus musculus [1] and 105 with Mus musculus [2]. For the same molecule, the concentration for half-maximal inhibition (IC50) (as a rule, the midpoint of a concentration-inhibition curve) in assay [3] turned out to be 94 µM; at Basic phospholipase A2 1, 60 µM; in [7], 69 µM; in assay [8], 46 µM. The inhibition entry with Naja melanoleuca and in the assay on Protobothrops elegans [6] was “inactive” in each case. For the same molecule, the inhibition (in general, the relative decrease from the control value, in per cent) with Daboia russelii russelii [4] was found to be 28.2%; with Naja naja [5], 13.9%.
For `O=C(Oc1ccc(Cl)cc1C(=O)c1cccc(Cl)c1Cl)c1ccccc1`, the Ratio with Mus musculus [1] is 102; in the assay on Mus musculus [9], 103; in the assay with Mus musculus [10], 104; in the assay with Mus musculus [2], 105. Further, the IC50 is 40 µM in assay [3], 53 µM at Basic phospholipase A2 1, 46 µM in assay [7] and 32 µM in [8]. The inhibition was determined as 76.8% in the assay with Protobothrops elegans [11], 71.6% in the assay on Daboia russelii russelii [4] and 85.3% in the assay with Naja naja [5].
On to `Cc1ccc(C(=O)Oc2ccc(C)cc2C(=O)c2ccc(C)cc2)cc1`, for which the Ratio with Mus musculus [10] turned out to be 103. Further, the IC50 in [3] was found to be 96 µM; on Basic phospholipase A2 1, 57 µM; in assay [7], 108 µM; in assay [8] it was 123 µM. For the same molecule, the inhibition in the assay on Protobothrops elegans [11] came out at 76.8%; with Daboia russelii russelii [4] it was 46%; in the assay with Naja naja [5], 69.3%. Further, the inhibition entry with Naja melanoleuca was “inactive”.
Turning to `Cc1cc(C(=O)c2cccc(Cl)c2Cl)ccc1OC(=O)c1ccccc1`, the half-inhibitory concentration (IC50) stood at 112 µM in assay [3], 132 µM at Basic phospholipase A2 1, 89 µM in assay [7] and 156 µM in assay [8]. Besides, the inhibition in the assay with Protobothrops elegans [11] stood at 33.1%; in the assay on Daboia russelii russelii [4], 26.2%. The inhibition result in the assay with Naja naja [12] was “inactive”.
In the case of `Cc1ccc(OC(=O)c2ccccc2C)c(C(=O)c2ccccc2C)c1`, the Ratio is 106 in the assay on Mus musculus [1] and 102 in the assay on Mus musculus [10]. The IC50 in [3] worked out at 105 µM; on Basic phospholipase A2 1, 98 µM; in assay [7], 139 µM; in assay [8], 86 µM. Besides, the figures for the inhibition with Protobothrops elegans [11] and with Naja naja [5] were 42.4% and 58.7%, respectively. In addition, in the assay with Daboia russelii russelii [13], the inhibition entry was “inactive”.
With `Cc1ccc(C(=O)Oc2ccc(C(=O)c3ccccc3C)cc2C)cc1`, in the assay with Mus musculus [1], the Ratio turned out to be 101. The IC50 in assay [3] came out at 87 µM; against Basic phospholipase A2 1, 73 µM; in assay [7] it was 75 µM; in assay [8], 56 µM. Besides, the inhibition with Protobothrops elegans [11] is 48.9%; in the assay with Daboia russelii russelii [4], 36.9%; in the assay with Naja naja [5] it was 42.4%.
Take `Cc1ccc(OC(=O)c2cccc(Cl)c2)c(C(=O)c2cccc(Cl)c2)c1`: the Ratio in the assay on Mus musculus [1] is listed as 101; with Mus musculus [9], 101; with Mus musculus [10], 101; in the assay with Mus musculus [2], 102. Further, the IC50 is 2.3 µM in [3], 2.9 µM at Basic phospholipase A2 1, 2.5 µM in assay [7] and 2.5 µM in assay [8]. Besides, the inhibition was 92.5% in the assay on Protobothrops elegans [11], 87.8% in the assay on Daboia russelii russelii [4] and 89.3% in the assay on Naja naja [5].
Take `C[C@H]1[C@H](C)CC[C@]2(C(=O)O)CC[C@]3(C)C(=CC[C@@H]4[C@@]5(C)CC[C@H](O)C(C)(C)[C@@H]5CC[C@]43C)[C@H]12` [URSOLIC ACID]: the 50% inhibitory concentration (IC50) in [3] was found to be 2.3 µM; against Basic phospholipase A2 1, 2.9 µM.
